Experimental data: ChEMBL document CHEMBL4311977, “Design and synthesis of parthenolide and 5-fluorouracil conjugates as potential anticancer agents against drug resistant hepatocellular carcinoma” (Eur J Med Chem, 2019)
Calls of active or inactive are those of the source. The calls are words filed in the database; no cut-off is given here.

Tests used:
Bel7402/5-FU [1] = experiment: Induction of apoptosis in human Bel7402/5-FU cells assessed as increase in apoptotic bodies incubated for 48 hrs by DAPI staining based fluorescence microscopic analysis; format: functional, cell-based
Outline: (§1)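 Bel-7402/5-FU cells were seeded at 5 × 10⁵ per well and left 12 h, then exposed at three concentrations (1, 2, 5) for 48 h. Cells were washed three times in PBS and stained with DAPI for 10 min at room temperature. Nuclear morphology was scored by fluorescence microscopy.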

Bel7402/5-FU [2] = experiment: Induction of apoptosis in human Bel7402/5-FU cells assessed as downregulation of Bcl-2 expression at 0.5 to 5 uM incubated for 24 hrs by Western blot analysis; format: functional, cell-based
Outline: (§2)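 Bel-7402/5-FU cells were seeded at 5 × 10⁵ per well and left 12 h, then treated with four concentrations (0.5, 1, 2, 5) for 24 h. Cells were PBS-washed and lysed in RIPA on ice for 30 min, then denatured at 100 °C for 5 min. Lysates went through SDS-PAGE and PVDF transfer, 5% milk blocking for 1 h at room temperature, primary antibodies, and HRP secondary for 2 h at room temperature.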

Bel7402/5-FU [3] = experiment: Induction of apoptosis in human Bel7402/5-FU cells assessed as downregulation of Bcl-xl expression at 0.5 to 5 uM incubated for 24 hrs by Western blot analysis; format: functional, cell-based; outline: as §2
Bel7402/5-FU [4] = experiment: Induction of apoptosis in human Bel7402/5-FU assessed as necrotic cells at 1 uM incubated for 48 hrs by annexinV-FITC/propidium iodide staining based flow cytometry (reference value: 0.024 to 0.157 %)
Bel7402/5-FU [5] = experiment: Induction of apoptosis in human Bel7402/5-FU assessed as early apoptotic cells at 1 uM incubated for 48 hrs by annexinV-FITC/propidium iodide staining based flow cytometry (reference value: 20.1 to 20.3 %)
Bel7402/5-FU [6] = experiment: Induction of apoptosis in human Bel7402/5-FU assessed as late apoptotic cells at 1 uM incubated for 48 hrs by annexinV-FITC/propidium iodide staining based flow cytometry (reference value: 0.268 to 0.945 %)
Bel7402/5-FU [7] = experiment: Induction of apoptosis in human Bel7402/5-FU cells assessed as upregulation of Bax expression at 0.5 to 5 uM incubated for 24 hrs by Western blot analysis; format: functional, cell-based; outline: as §2
[8] = Therapeutic index, ratio of IC50 for mouse 3T3 cells to IC50 for human Bel7402/5-FU cells; format: toxicity; details: mouse 3T3 cells versus human Bel7402/5-FU cells, read-out: TI
NIH3T3 = experiment: Cytotoxicity against mouse 3T3 cells; format: cell-based
Bel7402/5-FU [9] = experiment: Induction of apoptosis in human Bel7402/5-FU assessed as apoptotic cells at 5 uM incubated for 48 hrs by annexinV-FITC/propidium iodide staining based flow cytometry (reference value: 3.37 +/- 0.47 %)
Bel7402/5-FU [10] = experiment: Down regulation of ABCC1 expression in human Bel7402/5-FU cells incubated for 24 hrs by western blot analysis; format: functional, cell-based; outline: as §2
Bel7402/5-FU [11] = experiment: Increase in ADR intracellular accumulation in human Bel7402/5-FU cells preincubated for 24 hrs followed by adriamycin addition measured after 1 hr by flow cytometry
Bel7402/5-FU [12] = experiment: Induction of apoptosis in human Bel7402/5-FU assessed as necrotic cells at 2.5 uM incubated for 48 hrs by annexinV-FITC/propidium iodide staining based flow cytometry (reference value: 0.024 to 0.157 %)
Bel7402/5-FU [13] = experiment: Induction of apoptosis in human Bel7402/5-FU cells assessed as activation of caspase-3 at 0.5 to 5 uM incubated for 24 hrs by Western blot analysis; format: functional, cell-based; outline: as §2
Bel7402/5-FU [14] = experiment: Induction of apoptosis in human Bel7402/5-FU cells assessed as activation of caspase-9 at 0.5 to 5 uM incubated for 24 hrs by Western blot analysis; format: functional, cell-based; outline: as §2
Bel7402/5-FU [15] = experiment: Down regulation of Pgp expression in human Bel7402/5-FU cells at 0.5 uM incubated for 24 hrs by flow cytometry
Bel7402/5-FU [16] = experiment: Induction of apoptosis in human Bel7402/5-FU assessed as necrotic cells at 5 uM incubated for 48 hrs by annexinV-FITC/propidium iodide staining based flow cytometry (reference value: 0.157 %)
Bel7402/5-FU [17] = experiment: Induction of apoptosis in human Bel7402/5-FU cells assessed as increase in cytochrome C level at 0.5 to 5 uM incubated for 24 hrs by Western blot analysis; format: functional, cell-based; outline: as §2
Bel7402/5-FU [18] = experiment: Induction of apoptosis in human Bel7402/5-FU cells assessed as increase in irregular nuclear morphology incubated for 48 hrs by DAPI staining based fluorescence microscopic analysis; format: functional, cell-based; outline: as §1
Bel7402/5-FU [19] = experiment: Down regulation of ABCG2 expression in human Bel7402/5-FU cells incubated for 24 hrs by western blot analysis; format: functional, cell-based; outline: as §2
Bel7402/5-FU [20] = experiment: Induction of apoptosis in human Bel7402/5-FU assessed as late apoptotic cells at 5 uM incubated for 48 hrs by annexinV-FITC/propidium iodide staining based flow cytometry (reference value: 0.945 %)
Bel7402/5-FU [21] = experiment: Induction of apoptosis in human Bel7402/5-FU assessed as early apoptotic cells at 2.5 uM incubated for 48 hrs by annexinV-FITC/propidium iodide staining based flow cytometry (reference value: 20.1 to 20.3 %)
Bel7402/5-FU [22] = experiment: Induction of apoptosis in human Bel7402/5-FU assessed as viable cells at 1 uM incubated for 48 hrs by annexinV-FITC/propidium iodide staining based flow cytometry (reference value: 96.9 to 97.1 %)
Bel-7402 = experiment: Antiproliferative activity against human Bel7402 incubated for 72 hrs by MTT assay; format: functional, cell-based; details: Bel-7402, 72 h
Outline: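 Bel-7402 and its 5-FU-resistant subline were kept in RPMI-1640 with 10% FBS and 1% penicillin/streptomycin at 37 °C under 5% CO2. Cells were seeded at 5000 per well and left for 12 h, then exposed to a concentration series for 72 h. MTT stock (5 mg/mL) was added for 4 h and the product dissolved in DMSO. OD was read at 570 nm and IC50 obtained by curve fitting.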

Bel7402/5-FU [23] = experiment: Down regulation of MDR1 expression in human Bel7402/5-FU cells incubated for 24 hrs by western blot analysis; format: functional, cell-based; outline: as §2
Bel7402/5-FU [24] = experiment: Induction of apoptosis in human Bel7402/5-FU assessed as apoptotic cells at 2.5 uM incubated for 48 hrs by annexinV-FITC/propidium iodide staining based flow cytometry (reference value: 3.37 +/- 0.47 %)

IC50 (Bel-7402): 2250 nM
Compound: C=C1C(=O)O[C@H]2[C@H]1CC/C(COC(=O)Cn1cc(F)c(=O)n(Cc3ccc(C(F)(F)F)cc3)c1=O)=C\CC[C@@]1(C)O[C@@H]21
Activity (Bel7402/5-FU [1]): Dose-dependent effect
Activity (Bel7402/5-FU [2]): Active
Activity (Bel7402/5-FU [3]): Active
Activity (Bel7402/5-FU [4]): 1.9%
Activity (Bel7402/5-FU [5]): 3.5%
Activity (Bel7402/5-FU [6]): 0.909%
Activity (Bel7402/5-FU [7]): Active
selectivity ratio [8]: 2.3
IC50 (NIH3T3): 5.2 µM
Activity (Bel7402/5-FU [9]): 77.97%
Activity (Bel7402/5-FU [10]): Dose-dependent effect
Activity (Bel7402/5-FU [11]): Dose-dependent effect
Activity (Bel7402/5-FU [12]): 1.87%
Activity (Bel7402/5-FU [13]): Active
Activity (Bel7402/5-FU [14]): Active
Activity (Bel7402/5-FU [15]): Active
Activity (Bel7402/5-FU [16]): 1.49 - 1.75%
Activity (Bel7402/5-FU [17]): Active
Activity (Bel7402/5-FU [18]): Dose-dependent effect
Activity (Bel7402/5-FU [19]): Dose-dependent effect
Activity (Bel7402/5-FU [20]): 19.5 - 46.1%
Activity (Bel7402/5-FU [21]): 7.75%
viability at 1 µM (Bel7402/5-FU [22]): 94.3%
Activity (Bel7402/5-FU [23]): Dose-dependent effect
Activity (Bel7402/5-FU [24]): 14.43%
